From ChEMBL document CHEMBL4689842, “EUbOPEN Chemogenomics Library wave 1” (2021)
Several values for one entry are separate records, joined by “and”; a condition that tells them apart may be missing. Equal values may be shown once.

Test system: HEK-293T
Test: Multiplex assay against HEK293T;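 on Population Tubulin-Different-Phenotype (%): share of the cells with healthy nuclei that show this phenotype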
Format: toxicity, cell-based
Settings: human
How it was run: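 Cells stained live at seeding with Hoechst33342, BioTracker Green Microtubule Cytoskeleton Dye, MitoTracker Red and Annexin V Alexa Fluor 680 were imaged on a CQ1 microscope at 37°C and 5% CO2 after compound addition. Their classification by CellPathfinder machine-learning gating ran from Hoechst high-intensity objects versus normal cells, to healthy, pyknosed or fragmented nuclei among normal cells, to mitotic or apoptotic among pyknosed cells. Tubulin, mitochondrial-mass and membrane-permeability phenotypes are per cents of healthy-nucleus cells.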

[1] = 12 h, 1 µM, compound concentration 1 uM, replicate 1
[2] = 12 h, 1 µM, compound concentration 1 uM, replicate 2
[3] = 12 h, 10 µM, compound concentration 10 uM, replicate 1
[4] = 12 h, 10 µM, compound concentration 10 uM, replicate 2
[5] = 24 h, 1 µM, compound concentration 1 uM, replicate 1
[6] = 24 h, 1 µM, compound concentration 1 uM, replicate 2
[7] = 24 h, 10 µM, compound concentration 10 uM, replicate 1
[8] = 24 h, 10 µM, compound concentration 10 uM, replicate 2
[9] = 48 h, 1 µM, compound concentration 1 uM, replicate 1
[10] = 48 h, 1 µM, compound concentration 1 uM, replicate 2
[11] = 48 h, 10 µM, compound concentration 10 uM, replicate 1
[12] = 48 h, 10 µM, compound concentration 10 uM, replicate 2

For `c1cn2cc(-c3ccc4cn[nH]c4c3)nc(Nc3ccc(N4CCOCC4)cc3)c2n1` [ENTOSPLETINIB], the “Population Apoptotic (%)” value [1] was 54%, the “Population Fragmented Nuclei (%)” value [1] was 8% and the “Population Healthy Nuclei (%)” value [1] was 40%. For the same compound, the “Population Hoechst High Intensity Objects (%)” value [1] was 16%, the “Population Membrane Permeable-Phenotype (%)” value [1] was 0% and the “Population Mitochondria Different-Phenotype (%)” value [1] was 95%. For the same compound, the “Population Mitotic Cells (%)” value [1] was 45%, the “Population Normal (%)” value [1] was 83% and the “Population Pyknosed Nuclei (%)” value [1] was 50%. The “Population Tubulin-Different-Phenotype (%)” value [1] was 74%, the “Total Cell Count” value [1] was 207 and the “Population Apoptotic (%)” value [2] was 22%. The “Population Fragmented Nuclei (%)” value [2] was 2%, the “Population Healthy Nuclei (%)” value [2] was 36% and the “Population Hoechst High Intensity Objects (%)” value [2] was 4%. The “Population Membrane Permeable-Phenotype (%)” value [2] was 10%, the “Population Mitochondria Different-Phenotype (%)” value [2] was 57% and the “Population Mitotic Cells (%)” value [2] was 77%. For the same compound, the “Population Normal (%)” value [2] was 95%, the “Population Pyknosed Nuclei (%)” value [2] was 60% and the “Population Tubulin-Different-Phenotype (%)” value [2] was 57%. The “Total Cell Count” value [2] was 197, the “Population Apoptotic (%)” value [3] was 41% and the “Population Fragmented Nuclei (%)” value [3] was 77%. For the same compound, the “Population Healthy Nuclei (%)” value [3] was 6%, the “Population Hoechst High Intensity Objects (%)” value [3] was 27% and the “Population Membrane Permeable-Phenotype (%)” value [3] was 8%. The “Population Mitochondria Different-Phenotype (%)” value [3] was 89%, the “Population Mitotic Cells (%)” value [3] was 58% and the “Population Normal (%)” value [3] was 72%. For the same compound, the “Population Pyknosed Nuclei (%)” value [3] was 16%, the “Population Tubulin-Different-Phenotype (%)” value [3] was 81% and the “Total Cell Count” value [3] was 1068. For the same compound, the “Population Apoptotic (%)” value [4] was 35%, the “Population Fragmented Nuclei (%)” value [4] was 52% and the “Population Healthy Nuclei (%)” value [4] was 8%. For the same compound, the “Population Hoechst High Intensity Objects (%)” value [4] was 22%, the “Population Membrane Permeable-Phenotype (%)” value [4] was 7% and the “Population Mitochondria Different-Phenotype (%)” value [4] was 85%. The “Population Mitotic Cells (%)” value [4] was 64%, the “Population Normal (%)” value [4] was 77% and the “Population Pyknosed Nuclei (%)” value [4] was 38%. The “Population Tubulin-Different-Phenotype (%)” value [4] was 85%, the “Total Cell Count” value [4] was 431 and the “Population Apoptotic (%)” value [5] was 43%. For the same compound, the “Population Fragmented Nuclei (%)” value [5] was 6%, the “Population Healthy Nuclei (%)” value [5] was 52% and the “Population Hoechst High Intensity Objects (%)” value [5] was 15%. For the same compound, the “Population Membrane Permeable-Phenotype (%)” value [5] was 6%, the “Population Mitochondria Different-Phenotype (%)” value [5] was 93% and the “Population Mitotic Cells (%)” value [5] was 56%. For the same compound, the “Population Normal (%)” value [5] was 84%, the “Population Pyknosed Nuclei (%)” value [5] was 41% and the “Population Tubulin-Different-Phenotype (%)” value [5] was 72%. For the same compound, the “Total Cell Count” value [5] was 227, the “Population Apoptotic (%)” value [6] was 24% and the “Population Fragmented Nuclei (%)” value [6] was 4%. For the same compound, the “Population Healthy Nuclei (%)” value [6] was 60%, the “Population Hoechst High Intensity Objects (%)” value [6] was 2% and the “Population Membrane Permeable-Phenotype (%)” value [6] was 5%. The “Population Mitochondria Different-Phenotype (%)” value [6] was 48%, the “Population Mitotic Cells (%)” value [6] was 75% and the “Population Normal (%)” value [6] was 97%. The “Population Pyknosed Nuclei (%)” value [6] was 35%, the “Population Tubulin-Different-Phenotype (%)” value [6] was 61% and the “Total Cell Count” value [6] was 259. The “Population Apoptotic (%)” value [7] was 33%, the “Population Fragmented Nuclei (%)” value [7] was 75% and the “Population Healthy Nuclei (%)” value [7] was 8%. For the same compound, the “Population Hoechst High Intensity Objects (%)” value [7] was 28%, the “Population Membrane Permeable-Phenotype (%)” value [7] was 11% and the “Population Mitochondria Different-Phenotype (%)” value [7] was 85%. For the same compound, the “Population Mitotic Cells (%)” value [7] was 66%, the “Population Normal (%)” value [7] was 71% and the “Population Pyknosed Nuclei (%)” value [7] was 15%. The “Population Tubulin-Different-Phenotype (%)” value [7] was 75%, the “Total Cell Count” value [7] was 988 and the “Population Apoptotic (%)” value [8] was 40%. The “Population Fragmented Nuclei (%)” value [8] was 51%, the “Population Healthy Nuclei (%)” value [8] was 12% and the “Population Hoechst High Intensity Objects (%)” value [8] was 20%. The “Population Membrane Permeable-Phenotype (%)” value [8] was 4%, the “Population Mitochondria Different-Phenotype (%)” value [8] was 88% and the “Population Mitotic Cells (%)” value [8] was 59%. The “Population Normal (%)” value [8] was 79%, the “Population Pyknosed Nuclei (%)” value [8] was 35% and the “Population Tubulin-Different-Phenotype (%)” value [8] was 93%. For the same compound, the “Total Cell Count” value [8] was 430, the “Population Apoptotic (%)” value [9] was 43% and the “Population Fragmented Nuclei (%)” value [9] was 10%. The “Population Healthy Nuclei (%)” value [9] was 71%, the “Population Hoechst High Intensity Objects (%)” value [9] was 7% and the “Population Membrane Permeable-Phenotype (%)” value [9] was 1%. For the same compound, the “Population Mitochondria Different-Phenotype (%)” value [9] was 56%, the “Population Mitotic Cells (%)” value [9] was 56% and the “Population Normal (%)” value [9] was 92%. The “Population Pyknosed Nuclei (%)” value [9] was 17%, the “Population Tubulin-Different-Phenotype (%)” value [9] was 45% and the “Total Cell Count” value [9] was 307. The “Population Apoptotic (%)” value [10] was 18%, the “Population Fragmented Nuclei (%)” value [10] was 6% and the “Population Healthy Nuclei (%)” value [10] was 74%. For the same compound, the “Population Hoechst High Intensity Objects (%)” value [10] was 2%, the “Population Membrane Permeable-Phenotype (%)” value [10] was 5% and the “Population Mitochondria Different-Phenotype (%)” value [10] was 21%. For the same compound, the “Population Mitotic Cells (%)” value [10] was 81%, the “Population Normal (%)” value [10] was 97% and the “Population Pyknosed Nuclei (%)” value [10] was 19%. For the same compound, the “Population Tubulin-Different-Phenotype (%)” value [10] was 55%, the “Total Cell Count” value [10] was 378 and the “Population Apoptotic (%)” value [11] was 23%. For the same compound, the “Population Fragmented Nuclei (%)” value [11] was 64%, the “Population Healthy Nuclei (%)” value [11] was 18% and the “Population Hoechst High Intensity Objects (%)” value [11] was 25%. The “Population Membrane Permeable-Phenotype (%)” value [11] was 6%, the “Population Mitochondria Different-Phenotype (%)” value [11] was 43% and the “Population Mitotic Cells (%)” value [11] was 76%. The “Population Normal (%)” value [11] was 74%, the “Population Pyknosed Nuclei (%)” value [11] was 16% and the “Population Tubulin-Different-Phenotype (%)” value [11] was 57%. For the same compound, the “Total Cell Count” value [11] was 913, the “Population Apoptotic (%)” value [12] was 26% and the “Population Fragmented Nuclei (%)” value [12] was 47%. The “Population Healthy Nuclei (%)” value [12] was 25%, the “Population Hoechst High Intensity Objects (%)” value [12] was 20% and the “Population Membrane Permeable-Phenotype (%)” value [12] was 4%. The “Population Mitochondria Different-Phenotype (%)” value [12] was 71%, the “Population Mitotic Cells (%)” value [12] was 73% and the “Population Normal (%)” value [12] was 79%. The “Population Pyknosed Nuclei (%)” value [12] was 27%, the “Population Tubulin-Different-Phenotype (%)” value [12] was 93% and the “Total Cell Count” value [12] was 444.

For `Cn1cc(C2=C(c3cn(C4CCN(Cc5ccccn5)CC4)c4ccccc34)C(=O)NC2=O)c2ccccc21` [ENZASTAURIN], the “Population Apoptotic (%)” value [1] was 23% and 42%, the “Population Fragmented Nuclei (%)” value [1] was 18% and 16% and the “Population Healthy Nuclei (%)” value [1] was 49% and 29%. The “Population Hoechst High Intensity Objects (%)” value [1] was 14% and 15%, the “Population Membrane Permeable-Phenotype (%)” value [1] was 13% and 12% and the “Population Mitotic Cells (%)” value [1] was 76% and 57%. For the same compound, the “Population Normal (%)” value [1] was 85% and 84%, the “Population Pyknosed Nuclei (%)” value [1] was 31% and 53% and the “Total Cell Count” value [1] was 539 and 569. The “Population Apoptotic (%)” value [2] was 28% and 14%, the “Population Fragmented Nuclei (%)” value [2] was 3% and 4% and the “Population Healthy Nuclei (%)” value [2] was 77% and 86%. The “Population Hoechst High Intensity Objects (%)” value [2] was 6% and 4%, the “Population Membrane Permeable-Phenotype (%)” value [2] was 2% and 6% and the “Population Mitochondria Different-Phenotype (%)” value [2] was 72% and 25%. The “Population Mitotic Cells (%)” value [2] was 71% and 85%, the “Population Normal (%)” value [2] was 93% and 95% and the “Population Pyknosed Nuclei (%)” value [2] was 19% and 9%. For the same compound, the “Population Tubulin-Different-Phenotype (%)” value [2] was 87% and 37%, the “Total Cell Count” value [2] was 1031 and 1115 and the “Population Apoptotic (%)” value [5] was 49% and 19%. The “Population Fragmented Nuclei (%)” value [5] was 19% and 16%, the “Population Healthy Nuclei (%)” value [5] was 39% and 65% and the “Population Hoechst High Intensity Objects (%)” value [5] was 24% and 11%. The “Population Membrane Permeable-Phenotype (%)” value [5] was 11% and 6%, the “Population Mitotic Cells (%)” value [5] was 50% and 80% and the “Population Normal (%)” value [5] was 75% and 88%. The “Population Pyknosed Nuclei (%)” value [5] was 41% and 18%, the “Population Tubulin-Different-Phenotype (%)” value [5] was 76% and 32% and the “Total Cell Count” value [5] was 506 and 516. The “Population Fragmented Nuclei (%)” value [6] was 4% and 12%, the “Population Healthy Nuclei (%)” value [6] was 85% and 83% and the “Population Hoechst High Intensity Objects (%)” value [6] was 9% and 5%. For the same compound, the “Population Membrane Permeable-Phenotype (%)” value [6] was 3% and 4%, the “Population Mitotic Cells (%)” value [6] was 68% and 93% and the “Population Normal (%)” value [6] was 90% and 94%. The “Population Tubulin-Different-Phenotype (%)” value [6] was 77% and 27% and the “Total Cell Count” value [6] was 1011 and 1578.
